Legend:
[1] = target: T1, Broad substrate specificity ATP-binding cassette transporter ABCG2 (Homo sapiens, UniProt Q9UNQ0); experiment: Reversal of human ABCG2-mediated multidrug resistance in HEK293/R482 cells assessed as fold change in mitoxantrone IC50 at 2 uM after 72 hrs by CCK8 assay relative to mitoxantrone IC50; format: cell-based
T1 sequence (Q9UNQ0 whole entry): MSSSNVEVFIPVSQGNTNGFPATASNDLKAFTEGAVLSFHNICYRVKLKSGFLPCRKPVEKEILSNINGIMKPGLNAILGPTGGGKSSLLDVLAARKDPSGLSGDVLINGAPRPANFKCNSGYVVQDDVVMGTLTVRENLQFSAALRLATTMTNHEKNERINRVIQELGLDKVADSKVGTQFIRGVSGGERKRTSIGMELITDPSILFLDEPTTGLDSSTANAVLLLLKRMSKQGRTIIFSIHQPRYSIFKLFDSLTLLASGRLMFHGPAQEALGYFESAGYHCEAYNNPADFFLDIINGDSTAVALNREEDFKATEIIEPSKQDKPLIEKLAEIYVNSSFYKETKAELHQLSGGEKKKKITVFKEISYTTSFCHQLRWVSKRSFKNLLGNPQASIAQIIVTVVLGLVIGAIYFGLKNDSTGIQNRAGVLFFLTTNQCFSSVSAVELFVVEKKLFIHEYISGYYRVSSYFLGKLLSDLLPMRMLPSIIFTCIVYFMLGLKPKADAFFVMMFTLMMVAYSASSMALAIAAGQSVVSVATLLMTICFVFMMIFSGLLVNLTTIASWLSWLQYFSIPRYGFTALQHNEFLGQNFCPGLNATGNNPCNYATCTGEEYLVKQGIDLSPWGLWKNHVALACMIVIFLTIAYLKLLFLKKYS
Outline: (§1)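 Cells were seeded at 5000/well for 24 h, then given colchicine, etoposide, mitoxantrone or topotecan ± non-toxic modulator (0.5–3.0 μM) for 72 h, with DMSO up to 0.5%. IC50 came from fitted curves (mean ± SD, three experiments). Fold-reversal = IC50 without modulator ÷ IC50 with modulator.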

[2] = target: T1, Broad substrate specificity ATP-binding cassette transporter ABCG2; experiment: Reversal of human ABCG2-mediated multidrug resistance in HEK293/R482 cells assessed as fold change in mitoxantrone IC50 at 1 uM after 72 hrs by CCK8 assay relative to mitoxantrone IC50; format: cell-based; outline: as §1
[3] = target: T1, Broad substrate specificity ATP-binding cassette transporter ABCG2; experiment: Modulation of ABCG2 (unknown origin) expressed in High Five insect cell vesicle membrane assessed as stimulation of ATPase activity after 20 mins by colorimetric assay
Outline: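 Membrane vesicles from ABCG2-expressing High Five cells were incubated with LCA (0–390 μM) at 37 °C for 20 min in 50 mM MES-Tris pH 6.8 with ouabain, DTT, NaN3, EGTA and KCl, ±0.3 mM vanadate. Liberated Pi was read by molybdate/ascorbate colorimetry at 880 nm. Vi-sensitive activity = activity minus activity with vanadate; mean ± SD of three experiments.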

[4] = target: T2, ATP-dependent translocase ABCB1 (Homo sapiens, UniProt P08183); experiment: Modulation of human ABCB1 expressed in HEK293/MDR19 cells assessed as increase in intracellular calcein-AM accumulation at 20 uM incubated for 10 mins by FACScan flow cytometry; format: cell-based
Outline: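 Cells held drug-free 7 days. 3 × 10^5 cells in IMDM with 5% FCS were loaded with calcein-AM for 10 min, with or without 20 μM LCA. Reference inhibitors were tariquidar 3 μM (ABCB1) and MK-571 25 μM (ABCC1). Calcein fluorescence (ex 485/em 535 nm) was read by flow cytometry; at least three independent experiments.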

HEK293 [5] = experiment: Cytotoxicity against HEK293 cells after 72 hrs by CCK8 assay; format: cell-based; conditions: Homo sapiens, HEK293, 72 h
Outline: (§2)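 Cells seeded at 5000/well, allowed 24 h, then exposed to a concentration series for 72 h at 37 °C in DMSO vehicle (up to 0.5% v/v). HEK293 lines were read with CCK-8 and cancer lines with MTT. IC50 was taken from fitted dose-response curves over at least three independent experiments. Lines were kept drug-free for 7 days before assay.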

HEK293 [6] = experiment: Cytotoxicity against HEK293 cells overexpressing human ABCG2 after 72 hrs by CCK8 assay; format: ADME, cell-based; conditions: HEK293, 72 h; outline: as §2
[7] = target: T1, Broad substrate specificity ATP-binding cassette transporter ABCG2; experiment: Reversal of ABCG2 (unknown origin)-mediated multidrug resistance in human H460-MX20 cells assessed as fold change in mitoxantrone IC50 at 3 uM after 72 hrs by MTT assay relative to mitoxantrone IC50; format: cell-based
Outline: (§3)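 Cells held drug-free 7 days, seeded at 5000 per well for 24 h, then exposed 72 h to mitoxantrone or topotecan dilutions with DMSO (≤0.5%), LCA 0.5–3.0 μM, or Ko143 1.0 μM. Viability was read by MTT. IC50 came from fitted dose-response curves of three independent experiments. Fold-reversal = IC50 without modulator divided by IC50 with modulator.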

[8] = target: T1, Broad substrate specificity ATP-binding cassette transporter ABCG2; experiment: Reversal of ABCG2 (unknown origin)-mediated multidrug resistance in human H460-MX20 cells assessed as fold change in mitoxantrone IC50 at 1 uM after 72 hrs by MTT assay relative to mitoxantrone IC50; format: cell-based; outline: as §3
[9] = target: T1, Broad substrate specificity ATP-binding cassette transporter ABCG2; experiment: Reversal of ABCG2 (unknown origin)-mediated multidrug resistance in human S1-M1-80 cells assessed as fold-change in topotecan IC50 at 2 uM after 72 hrs by MTT assay relative to topotecan IC50; format: cell-based; conditions: s1-m1-80, 72 h
Outline: (§4)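 MTT readout in S1-M1-80 colon cancer cells (mitoxantrone-selected, held in 80 μM mitoxantrone, then drug-free 7 days before assay). Cells were seeded at 5000/well for 24 h, then given increasing mitoxantrone or topotecan with DMSO or non-toxic modulator for 72 h at 37 °C. IC50 came from fitted dose-response curves (at least three independent experiments). Fold-reversal = IC50 without modulator ÷ IC50 with modulator.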

[10] = target: T1, Broad substrate specificity ATP-binding cassette transporter ABCG2; experiment: Reversal of ABCG2 (unknown origin)-mediated multidrug resistance in human S1-M1-80 cells assessed as fold-change in topotecan IC50 at 0.5 uM after 72 hrs by MTT assay relative to topotecan IC50; format: cell-based; conditions: s1-m1-80, 72 h; outline: as §4
S1 [11] = experiment: Effect on topotecan-induced cytotoxicity against human S1 cells assessed as fold change in topotecan IC50 at 3 uM after 72 hrs by MTT assay relative to topotecan IC50; format: functional
Outline: (§5)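 Parental S1 colon and H460 lung cancer cells were exposed for 72 h to a mitoxantrone or topotecan concentration series, with or without modulator at 0.5–3.0 μM, and read by MTT. Fold-reversal is IC50 without modulator divided by IC50 with modulator, taken from dose-response curves of three independent experiments.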

S1 [12] = experiment: Effect on mitoxantrone-induced cytotoxicity against human S1 cells assessed as fold change in mitoxantrone IC50 at 3 uM after 72 hrs by MTT assay relative to mitoxantrone IC50; format: functional; outline: as §5
[13] = target: Multidrug resistance-associated protein 1 (Homo sapiens, UniProt P33527); experiment: Reversal of human ABCC1-mediated multidrug resistance in HEK293/MRP1 cells assessed as fold-change in etoposide IC50 at 0.5 uM after 72 hrs by CCK8 relative to etoposide IC50; format: cell-based; outline: as §1
[14] = target: T2, ATP-dependent translocase ABCB1; experiment: Reversal of human ABCB1-mediated multidrug resistance in HEK293/MDR19 cells assessed as fold change in colchicine IC50 at 1 uM after 72 hrs by CCK8 relative to colchicine IC50; format: cell-based; outline: as §1

T2 sequence (P08183 whole entry): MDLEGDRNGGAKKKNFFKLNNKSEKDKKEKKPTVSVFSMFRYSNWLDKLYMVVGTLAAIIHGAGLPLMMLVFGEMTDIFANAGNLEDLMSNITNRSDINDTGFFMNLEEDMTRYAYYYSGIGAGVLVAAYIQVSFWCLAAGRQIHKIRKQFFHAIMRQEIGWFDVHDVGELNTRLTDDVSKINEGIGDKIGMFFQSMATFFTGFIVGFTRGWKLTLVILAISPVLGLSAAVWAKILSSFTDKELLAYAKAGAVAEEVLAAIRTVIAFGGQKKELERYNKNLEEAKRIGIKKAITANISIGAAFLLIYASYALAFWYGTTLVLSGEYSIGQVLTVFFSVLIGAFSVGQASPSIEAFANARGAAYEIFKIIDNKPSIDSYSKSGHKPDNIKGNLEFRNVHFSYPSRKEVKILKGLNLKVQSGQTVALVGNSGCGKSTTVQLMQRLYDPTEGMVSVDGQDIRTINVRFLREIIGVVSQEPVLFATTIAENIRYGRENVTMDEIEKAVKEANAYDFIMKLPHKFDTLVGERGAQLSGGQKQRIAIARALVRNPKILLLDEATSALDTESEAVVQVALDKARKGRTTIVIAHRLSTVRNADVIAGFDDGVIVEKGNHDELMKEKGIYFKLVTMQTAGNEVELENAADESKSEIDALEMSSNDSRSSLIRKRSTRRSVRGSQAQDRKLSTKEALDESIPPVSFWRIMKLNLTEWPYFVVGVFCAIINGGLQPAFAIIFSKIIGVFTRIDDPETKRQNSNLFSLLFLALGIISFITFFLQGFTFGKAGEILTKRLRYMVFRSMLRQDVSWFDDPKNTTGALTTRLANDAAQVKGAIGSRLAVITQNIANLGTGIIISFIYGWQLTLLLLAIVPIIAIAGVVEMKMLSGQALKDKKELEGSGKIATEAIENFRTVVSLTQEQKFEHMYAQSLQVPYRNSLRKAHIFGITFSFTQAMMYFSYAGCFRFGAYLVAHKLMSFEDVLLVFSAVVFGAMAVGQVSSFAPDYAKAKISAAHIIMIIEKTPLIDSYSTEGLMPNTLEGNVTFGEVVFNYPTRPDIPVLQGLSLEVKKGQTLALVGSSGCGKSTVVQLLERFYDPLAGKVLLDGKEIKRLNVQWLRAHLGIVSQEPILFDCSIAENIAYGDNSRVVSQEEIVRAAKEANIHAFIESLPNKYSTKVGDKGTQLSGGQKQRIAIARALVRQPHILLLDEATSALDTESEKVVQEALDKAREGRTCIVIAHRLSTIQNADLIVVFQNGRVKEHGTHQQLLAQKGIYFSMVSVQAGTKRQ
Multidrug resistance-associated protein 1, sequence (P33527 whole entry): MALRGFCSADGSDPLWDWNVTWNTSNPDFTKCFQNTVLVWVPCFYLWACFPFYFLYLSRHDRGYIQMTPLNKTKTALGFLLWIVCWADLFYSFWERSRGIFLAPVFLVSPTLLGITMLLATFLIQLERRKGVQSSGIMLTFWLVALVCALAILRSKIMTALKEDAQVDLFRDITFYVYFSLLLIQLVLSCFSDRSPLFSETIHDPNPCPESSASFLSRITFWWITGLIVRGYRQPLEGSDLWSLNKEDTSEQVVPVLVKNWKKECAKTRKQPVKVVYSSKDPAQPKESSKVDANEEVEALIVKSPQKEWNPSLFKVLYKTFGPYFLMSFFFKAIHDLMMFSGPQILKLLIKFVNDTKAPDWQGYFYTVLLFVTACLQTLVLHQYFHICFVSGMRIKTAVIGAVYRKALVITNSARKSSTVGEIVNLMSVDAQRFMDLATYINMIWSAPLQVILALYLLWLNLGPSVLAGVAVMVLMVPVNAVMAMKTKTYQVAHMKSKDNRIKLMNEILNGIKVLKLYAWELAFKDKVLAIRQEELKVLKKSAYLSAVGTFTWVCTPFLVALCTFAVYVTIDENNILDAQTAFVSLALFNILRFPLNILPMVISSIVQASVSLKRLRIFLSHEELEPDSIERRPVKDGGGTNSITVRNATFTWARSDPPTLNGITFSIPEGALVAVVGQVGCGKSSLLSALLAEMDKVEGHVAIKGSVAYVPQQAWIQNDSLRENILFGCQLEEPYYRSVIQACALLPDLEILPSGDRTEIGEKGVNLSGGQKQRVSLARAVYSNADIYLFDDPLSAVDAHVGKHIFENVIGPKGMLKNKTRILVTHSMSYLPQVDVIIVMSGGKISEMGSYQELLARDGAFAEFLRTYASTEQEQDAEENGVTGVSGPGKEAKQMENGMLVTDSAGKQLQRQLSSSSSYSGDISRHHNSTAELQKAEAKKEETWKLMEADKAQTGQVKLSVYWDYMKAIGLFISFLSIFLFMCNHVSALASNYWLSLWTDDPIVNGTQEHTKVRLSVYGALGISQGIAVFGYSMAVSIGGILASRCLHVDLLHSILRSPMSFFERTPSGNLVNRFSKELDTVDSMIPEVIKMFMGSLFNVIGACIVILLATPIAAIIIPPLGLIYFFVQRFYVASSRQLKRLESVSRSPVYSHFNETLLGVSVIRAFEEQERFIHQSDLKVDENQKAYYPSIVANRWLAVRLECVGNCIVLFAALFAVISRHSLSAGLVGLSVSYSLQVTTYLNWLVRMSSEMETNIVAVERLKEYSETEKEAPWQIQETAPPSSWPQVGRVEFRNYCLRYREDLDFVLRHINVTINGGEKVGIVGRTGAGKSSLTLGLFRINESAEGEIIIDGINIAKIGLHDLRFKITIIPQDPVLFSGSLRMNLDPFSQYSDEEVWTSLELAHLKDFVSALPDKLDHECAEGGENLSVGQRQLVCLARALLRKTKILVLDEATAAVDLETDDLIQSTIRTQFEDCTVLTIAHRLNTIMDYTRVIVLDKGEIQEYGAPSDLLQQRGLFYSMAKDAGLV

C=CC(C)(C)c1cc(/C=C/C(=O)c2ccc(O)cc2)c(OC)cc1O [LICOAGROCHACONE A]
fold change (FC) [1]: 6.5
fold change (FC) [2]: 7.1
EC50 [3]: 14 µM
Activity ([3]; human, 20 min): Dose-dependent effect
Activity [4]: Not Active
IC50 (HEK293 [5]): 10 to 50 µM
IC50 (HEK293 [6]): 10 to 50 µM
fold change (FC) [7]: 16.6
fold change (FC) [8]: 13.4
fold change (FC) [9]: 24.7
fold change (FC) [10]: 9.8
fold change (FC) (S1 [11]): 0.9
fold change (FC) (S1 [12]): 1
fold change (FC) [13]: 1.2
fold change (FC) [14]: 0.8
